In ChEMBL document CHEMBL4513216, “Probing the Open Global Health Chemical Diversity Library for Multistage-Active Starting Points for Next-Generation Antimalarials” (ACS Infect Dis, 2020) one finds cytotoxicity data, which are given here for 70 molecules.

Each structure is given as a SMILES string.

A short description of the series: Toxicity liver stage against HepG2, at 10uM. It counts as cell-based. Further details: test concentration 10 uM, cell line HepG2-A16-CD81EGFP. Particulars: human, HepG2-A16-CD81EGFP cells; read-out: INHIBITION
The gist of the method:
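Uninfected HepG2-A16-CD81EGFP cells, 3 × 10^3 per well, 1536-well, plated on prespotted compound at 10 μM final, parasite-free screening media added to match infected plates; puromycin 10 μM positive, DMSO 0.5% negative; run in parallel with 48 h PbLuc assay at 37 °C, 5% CO2; viability by CellTiter-Glo luminescence, normalized to controls.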
For `O=C(Nc1ccc(Cl)cc1C(=O)NCCN1CCOCC1)c1ccco1`, the cytotoxicity at 10 µM is -4.62%.
Consider `CC[C@H]1CN2CC[C@H]1C[C@@H]2CNC(=O)Nc1ccccc1`, for which the cytotoxicity at 10 µM is -0.989%.
`COc1ccc2nnc(CCCC(=O)NCCc3ccncc3)n2n1`: the cytotoxicity at 10 µM is -10%.
`CCOC(=O)c1sc(NC(=O)CN2C(=O)CCC2=O)c(C#N)c1C`: the cytotoxicity at 10 µM was -6.93%.
With `N#Cc1ccc(C(=O)N2CCC(Oc3ccc(C#N)cn3)CC2)cc1`, the cytotoxicity at 10 µM worked out at 7.92%.
Consider `Cc1noc(C2CCC3(CCN(C(=O)C4CCOCC4)CC3)O2)n1` (stereo not given), for which the cytotoxicity at 10 µM amounted to 7.16%.
As to `CSc1nc2cc(C)n(CC(=O)N3CCCC3)c2c(=O)n1CC(C)C`, the cytotoxicity at 10 µM was determined as 3.64%.
With `O=C(CCn1ccc2ccc(F)cc21)/N=c1\[nH]nc(C2CCCO2)s1` (stereo not given), the cytotoxicity at 10 µM was -0.0308%.
As for `Cc1c(C)n(-c2ccccn2)c2nc3c(c(N)c12)CCCCC3`, the cytotoxicity at 10 µM stood at 6.1%.
Turning to `Cc1c(Br)cnn1CCC(=O)N(C)Cc1c(Cl)cnn1C`, the cytotoxicity at 10 µM is -13.7%.
Take `Cc1noc(C)c1-c1cccc(C2CCN(S(=O)(=O)N(C)C)CC2)n1`: the cytotoxicity at 10 µM came to 8.18%.
With `Cc1cnc(-c2nc(C3CCN(Cc4ccccc4Cl)CC3)no2)cn1`, the cytotoxicity at 10 µM is -5.85%.
For `Cc1csc2c(C3CCN(C(=O)Cn4cncn4)CC3)nc(C)n12` the value was 6.28%.
Take `COc1ccc(C2CNCCN2C(=O)c2nccc3ccccc23)cc1` (stereo not given): the cytotoxicity at 10 µM was determined as 4.1%.
On to `CNC(=O)C1(c2cnccn2)CCCN1C(=O)c1cccnc1OC` (stereo not given), for which the cytotoxicity at 10 µM is -8.55%.
For the molecule `COCC(=O)N1CCN(c2cc(C)nc(C3CCCN3C(C)=O)c2)CC1` (stereo not given), the cytotoxicity at 10 µM worked out at 1.86%.
For the molecule `O=C(COc1cccc(F)c1)N1C[C@@H](O)[C@H](N2CCOCC2)C1`, the cytotoxicity at 10 µM amounted to 6.02%.
For `COc1cc2nc3n(c(=O)c2cc1OC)CCN(C(=O)C(C)(C)C)CC3` the value was -13.5%; for `OC1CCN(Cc2c(-c3ccco3)[nH]c3ncccc23)CC1`, -1.58%.
For `CCc1cc(C(=O)N2CCc3nc4c(C)csc4c(=O)n3CC2)on1`, the cytotoxicity at 10 µM is -14.9%.
As for `CN(c1ccncn1)C1CC2(CCN(C(=O)c3cncs3)C2)C1` (stereo not given), the cytotoxicity at 10 µM is -8.13%.
Take `O=C(c1ccncc1)N1CCC(O)(Cn2ccc3ccncc32)CC1`: the cytotoxicity at 10 µM was determined as 1.93%.
In the case of `CC(=O)N1CCCN(Cc2ccon2)c2ccccc21`, the cytotoxicity at 10 µM turned out to be 0.616%.
Regarding `CCN(CC)S(=O)(=O)NC(C)C(=O)N(C)C` (stereo not given), the cytotoxicity at 10 µM amounted to 9.55%.
Turning to `O=C(c1ccc2[nH]cnc2c1)N1CCC(COc2ccccn2)CC1`, the cytotoxicity at 10 µM is -2.91%.
As for `CC(C)(C(=O)NCCCc1nc2ccccc2[nH]1)n1cc(Cl)cn1`, the cytotoxicity at 10 µM turned out to be 4.05%.
Consider `O=C1CSCN1CC(=O)N1CCCC1c1nc2ccccc2s1` (stereo not given), for which the cytotoxicity at 10 µM was -12.7%.
For `COc1ccc(C(CC(=O)O)NC(=O)c2cc(C)on2)cc1` (stereo not given), the cytotoxicity at 10 µM came to 5.12%.
For `COc1cccc(S(=O)(=O)CCN2CCCC2c2ccc[nH]2)c1` (stereo not given) the value was -3.89%; for `O=C(c1ccccc1F)N1CCN(CCCn2cncn2)CC1`, 2.99%; for `Cc1cc(CC(=O)NCC(O)c2ccc(OC(F)F)cc2)n[nH]1` (stereo not given), -0.988%.
As for `CC1CCN(C(CNC(=O)Cn2cccn2)c2cccs2)CC1` (stereo not given), the cytotoxicity at 10 µM was -16%.
As for `Cc1nc(CN2CCC(CNC(=O)NCCC3CCC3)CC2)oc1C`, the cytotoxicity at 10 µM is -0.5%.
Turning to `CCn1cc(NC(=O)NC(CO)Cc2c[nH]c3ccccc23)cn1` (stereo not given), the cytotoxicity at 10 µM is -7.03%.
Consider `Cn1cnc2c1CCN(CCOc1ccc3c(c1)CCC(=O)N3)C2`, for which the cytotoxicity at 10 µM is -4.48%.
On to `Cc1cncc(C(=O)N2CCCCC2c2nc[nH]n2)c1` (stereo not given), for which the cytotoxicity at 10 µM was -0.229%.
As for `Cn1c(CCNc2nccnc2C#N)nc2cc(Cl)ccc21`, the cytotoxicity at 10 µM was -6%.
Take `COCC(C)(CCO)NC(=O)Nc1cccc(Br)c1C` (stereo not given): the cytotoxicity at 10 µM is 10.5%.
As to `Cc1cc(NC(=O)NCC2(O)CCCC2)ccn1`, the cytotoxicity at 10 µM was -6.36%.
In the case of `Cc1nnnn1-c1cc(NCc2cc(C#N)ccc2F)ccc1F`, the cytotoxicity at 10 µM turned out to be 0.685%.
For the molecule `O=C(N1CCC(O)(C(F)(F)F)C1)C1(c2ccc(Cl)cc2)CC1` (stereo not given), the cytotoxicity at 10 µM stood at 9.64%.
Turning to `COc1ccccc1CC(=O)NC(CC(=O)O)c1ccc(F)cc1` (stereo not given), the cytotoxicity at 10 µM is -4.24%.
Turning to `O=C(CC(F)(F)F)N1CCc2onc(Cn3cccn3)c2C1`, the cytotoxicity at 10 µM worked out at 0.635%.
Regarding `CS(=O)(=O)N[C@@H]1CCO[C@]2(CCN(C(=O)c3cnccn3)C2)C1`, the cytotoxicity at 10 µM worked out at 1.98%.
On to `Cc1nn(C)c2nc(N3CCNC(=O)C3Cc3ccccc3)sc12` (stereo not given), for which the cytotoxicity at 10 µM is -2.32%.
Turning to `Cc1ccc(OC[C@@H]2CNC[C@H](C(=O)NCC3CCCO3)C2)cn1` (stereo not given in full), the cytotoxicity at 10 µM is -8.14%.
For `OC(CNc1ccncn1)CN1CCCCCC1` (stereo not given) the value was -0.271%; for `O=C(CC1=CSC2=NCCCN12)N1CCCCC1c1cccc(F)c1` (stereo not given), -160%.
For `CC1(C)CN(Cc2c[nH]c(CC3CCCC3)n2)CC[C@]1(C)O`, the cytotoxicity at 10 µM worked out at 2.74%.
Take `O=c1[nH]c(-c2ccncc2)nc2c1CCN(S(=O)(=O)N1CCCC1)C2`: the cytotoxicity at 10 µM worked out at 6.04%.
For `CCc1nc(CCn2ccc3nc(OC)c(C#N)cc3c2=O)no1`, the cytotoxicity at 10 µM turned out to be 3.57%.
Consider `NC1CCCN(C(=O)c2csc(-c3ccc(C(F)(F)F)cc3)n2)CC1` (stereo not given), for which the cytotoxicity at 10 µM was -15.1%.
Turning to `Cc1nc(N)nc(C)c1Cc1nc(C2CC2)n[nH]1`, the cytotoxicity at 10 µM was -9.44%.
For the molecule `CCC(NC(=O)c1nn(C)cc1C(=O)O)c1ccc(C)cc1C` (stereo not given), the cytotoxicity at 10 µM was -8.66%.
Turning to `CCCn1cc2c(C(F)F)cc(SCC(=O)O)nc2n1`, the cytotoxicity at 10 µM was -10.9%.
In the case of `COc1ccc(-c2nonc2N)cc1`, the cytotoxicity at 10 µM is -7.97%.
For `Cc1csc(N2CCN(CC(=O)N3CCCC3)CC2C)n1` (stereo not given) the value was -0.456%.
In the case of `O=C(O)c1ccc(F)c(S(=O)(=O)N2CCOc3ccccc32)c1`, the cytotoxicity at 10 µM was -4.28%.
For `COc1ccc(NC(=O)N2CCCCCC2c2ccncc2)cn1` (stereo not given) the value was 5.55%.
Turning to `Cc1nn(C)c(Cl)c1C1CCCN1C(=O)c1ccc2c(c1)OCO2` (stereo not given), the cytotoxicity at 10 µM was -2.9%.
On to `CC(C)(C)SCCCC(=O)N1CCC(Nc2cccnn2)CC1`, for which the cytotoxicity at 10 µM is -8.26%.
On to `CN1CCCc2cc(-c3cncn3CCNC3CCS(=O)(=O)C3)ccc21` (stereo not given), for which the cytotoxicity at 10 µM is -2.42%.
As for `Cc1ccc(C(CCNCCCN(C)C)C2CCOC(C)(C)C2)cc1` (stereo not given), the figure is -3.32%; as for `CC(C)CN1C(=O)C2(CCN(Cc3ccsc3)C2)c2ccccc21` (stereo not given), 15.7%; as for `O=C(NCC1CC1)[C@H]1C[C@H]2OCC[C@H]2N(CCc2ccccc2)C1`, 3.86%.
Turning to `c1cnc2c(c1)cc(C1CCOCC1)n2CCN1CCOCC1`, the cytotoxicity at 10 µM was found to be 0.487%.
For `O=C(NCC1CC1)[C@@H]1CC[C@@H]2[C@@H](CCN2Cc2ccc(F)c(F)c2)O1` the value was 8.33%; for `O=C1NC2(CCN(Cc3ccoc3)CC2)CC1c1ccncc1` (stereo not given), 6.05%.
On to `c1cnc(N2C[C@H]3CN(CC4CCOC4)C[C@H]3C2)nc1` (stereo not given in full), for which the cytotoxicity at 10 µM is -5.09%.
In the case of `Cc1ccc2c(n1)N(Cc1cccnc1)CCN(C(=O)C1CCC1)C2`, the cytotoxicity at 10 µM was 13.7%.
